SMILES strings stand for the structures.

The term IC50 denotes the concentration needed to halve the response being measured. Read a high IC50 as lower potency.

Assay [1] deals with A-431. Nature of the assay: Inhibition of human epidermoid carcinoma xenograft (A431) tumor growth. The format is functional, cell-based. The method, boiled down:
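Female athymic nu/nu mice received 5 × 10^6 A431 cells sc in the flank. At 80–120 mg tumor mass they were randomized, 10 per group. Dosing was oral, once daily on days 1–10, 40 mg/kg in 0.2% Klucel, with a vehicle control. Tumor mass [(length × width²)/2] was measured every 7 days from day 8 to 29. Relative growth is versus day 0, compared by Student t-test of log values.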
(Xenograft models place foreign cells or tissue in a host animal.)

The target of assay [2] is Epidermal growth factor receptor (Homo sapiens, UniProt P00533). Kind of assay: Inhibition of epidermal growth factor receptor using enzyme assay.
Epidermal growth factor receptor, sequence (P00533 whole entry): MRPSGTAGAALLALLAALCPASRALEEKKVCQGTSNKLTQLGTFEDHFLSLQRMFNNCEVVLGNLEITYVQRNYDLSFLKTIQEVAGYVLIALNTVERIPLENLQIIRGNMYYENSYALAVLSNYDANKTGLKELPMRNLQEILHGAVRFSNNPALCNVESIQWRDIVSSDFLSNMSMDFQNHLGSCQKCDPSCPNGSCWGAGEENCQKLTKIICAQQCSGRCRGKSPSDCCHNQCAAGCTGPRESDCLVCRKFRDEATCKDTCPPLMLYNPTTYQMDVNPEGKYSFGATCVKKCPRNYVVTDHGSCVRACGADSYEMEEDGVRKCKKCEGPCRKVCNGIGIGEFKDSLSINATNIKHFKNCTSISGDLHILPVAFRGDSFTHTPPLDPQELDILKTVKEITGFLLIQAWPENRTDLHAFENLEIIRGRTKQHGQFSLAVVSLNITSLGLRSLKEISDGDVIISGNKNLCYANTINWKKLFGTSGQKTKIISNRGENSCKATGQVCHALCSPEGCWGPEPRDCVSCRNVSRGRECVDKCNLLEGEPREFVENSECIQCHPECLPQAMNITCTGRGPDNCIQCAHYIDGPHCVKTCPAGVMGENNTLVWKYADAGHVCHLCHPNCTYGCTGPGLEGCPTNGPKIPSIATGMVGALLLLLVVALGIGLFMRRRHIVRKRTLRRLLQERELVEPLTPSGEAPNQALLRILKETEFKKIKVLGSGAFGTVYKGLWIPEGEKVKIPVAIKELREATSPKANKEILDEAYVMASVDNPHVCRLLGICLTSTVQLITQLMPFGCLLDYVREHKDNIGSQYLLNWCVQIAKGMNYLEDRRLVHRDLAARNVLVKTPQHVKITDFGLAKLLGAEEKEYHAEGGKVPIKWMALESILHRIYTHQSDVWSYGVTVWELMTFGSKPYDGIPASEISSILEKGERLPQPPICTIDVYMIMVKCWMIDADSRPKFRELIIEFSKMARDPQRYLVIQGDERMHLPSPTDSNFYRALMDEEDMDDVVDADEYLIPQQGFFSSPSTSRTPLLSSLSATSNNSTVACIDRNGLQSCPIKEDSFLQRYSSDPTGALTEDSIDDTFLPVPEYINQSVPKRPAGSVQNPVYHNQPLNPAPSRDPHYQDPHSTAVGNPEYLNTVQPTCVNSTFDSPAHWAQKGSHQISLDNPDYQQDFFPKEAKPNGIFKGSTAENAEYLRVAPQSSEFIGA
A further assay concerns SK-BR-3. Kind of assay: Inhibition of cell growth of SKBr3 cell lines using cell-based assay. The conditions noted are these: Homo sapiens. It is filed as functional. The method, boiled down:
(§1)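 Cells kept in RPMI-1640 with 5% fetal bovine serum and plated at 5.0 × 10^4/mL. Next day they were dosed at 0.5, 5, 50, 500 and 5000 ng/mL and cultured 2 days. Survival was read by sulforhodamine B. IC50 is the concentration inhibiting growth by 50%, taken from the five-point dose-response curve.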

The next assay deals with SW-620. Kind of assay: Inhibition of cell growth of SW620 cell lines using cell-based assay. It is filed as functional. The conditions noted are these: Homo sapiens. The method in brief: as §1
Assay [3] deals with Receptor tyrosine-protein kinase erbB-2 (Homo sapiens, UniProt P04626). Nature of the assay: Inhibition of human epidermal growth factor receptor (HER-2) using enzyme assay. The method, boiled down: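 His6-tagged HER-2 cytoplasmic domain was expressed in Sf-9 cells and purified on Ni-NTA (about 80% pure). Enzyme (12.5 ng/well) was preincubated with compound 10 min at room temperature in HEPES pH 7.4. Autophosphorylation ran 1 h with MnCl2/Na3VO4/DTT buffer plus 0.1 mM ATP–50 mM MgCl2 (as added). Europium anti-phosphotyrosine time-resolved fluorescence was read at 340/615 nm. IC50 came from eight concentrations, mean of duplicates.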
Receptor tyrosine-protein kinase erbB-2, sequence (P04626 whole entry, the tested form may be a part): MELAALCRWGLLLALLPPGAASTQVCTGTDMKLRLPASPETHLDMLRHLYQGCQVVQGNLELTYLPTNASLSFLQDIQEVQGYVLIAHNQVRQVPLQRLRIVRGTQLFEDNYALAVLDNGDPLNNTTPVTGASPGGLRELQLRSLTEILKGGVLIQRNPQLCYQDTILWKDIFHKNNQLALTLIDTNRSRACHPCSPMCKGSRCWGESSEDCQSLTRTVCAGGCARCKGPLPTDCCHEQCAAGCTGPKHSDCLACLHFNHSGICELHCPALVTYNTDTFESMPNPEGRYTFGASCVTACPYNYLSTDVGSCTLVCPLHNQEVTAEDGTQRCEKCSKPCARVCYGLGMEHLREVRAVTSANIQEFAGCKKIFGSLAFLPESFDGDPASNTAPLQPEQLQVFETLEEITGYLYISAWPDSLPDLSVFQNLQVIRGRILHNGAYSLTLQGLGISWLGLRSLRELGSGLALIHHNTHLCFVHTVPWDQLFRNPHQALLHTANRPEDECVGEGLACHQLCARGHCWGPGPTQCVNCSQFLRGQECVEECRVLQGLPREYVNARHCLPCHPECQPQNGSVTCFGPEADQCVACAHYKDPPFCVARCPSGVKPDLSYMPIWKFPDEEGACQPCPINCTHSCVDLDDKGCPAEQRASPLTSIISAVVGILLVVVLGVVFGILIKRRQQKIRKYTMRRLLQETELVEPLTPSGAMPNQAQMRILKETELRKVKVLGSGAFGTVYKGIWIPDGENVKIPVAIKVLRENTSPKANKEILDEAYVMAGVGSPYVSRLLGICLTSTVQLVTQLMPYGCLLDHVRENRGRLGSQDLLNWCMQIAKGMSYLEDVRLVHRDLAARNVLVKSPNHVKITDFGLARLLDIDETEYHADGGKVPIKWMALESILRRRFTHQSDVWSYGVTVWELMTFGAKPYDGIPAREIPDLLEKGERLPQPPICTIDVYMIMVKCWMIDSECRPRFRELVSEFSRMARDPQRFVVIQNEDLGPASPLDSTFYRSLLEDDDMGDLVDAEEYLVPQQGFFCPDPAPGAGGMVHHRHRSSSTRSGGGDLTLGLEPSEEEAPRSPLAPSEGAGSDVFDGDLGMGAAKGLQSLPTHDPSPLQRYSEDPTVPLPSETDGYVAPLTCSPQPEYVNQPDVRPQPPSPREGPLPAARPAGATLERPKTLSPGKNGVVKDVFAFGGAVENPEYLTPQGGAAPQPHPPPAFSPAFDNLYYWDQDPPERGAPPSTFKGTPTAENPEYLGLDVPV

In assay [4] the test system is A-431. Nature of the assay: Inhibition of cell growth of human epidermoid carcinoma xenograft (A431) model using cell based assay. It is filed as functional.

For the molecule `COCOCC#CC(=O)Nc1ccc2ncnc(Nc3cccc(Br)c3)c2c1`, the half-inhibitory concentration (IC50) in the assay with A-431 [1] was 306 nM; in assay [2], 59 nM; in the assay with SK-BR-3 it was 92 nM; in the assay on SW-620, 2080 nM; in assay [3], 122 nM.
Turning to `CN(C)/C=C/C(=O)Nc1ccc2ncnc(Nc3cccc(Br)c3)c2c1`, the IC50 came out at 2100 nM in the assay on A-431 [1]; 250 nM in assay [2]; 1760 nM in the assay with SK-BR-3; 12100 nM in the assay on SW-620; 25700 nM in assay [3].
As to `COC[C@@H]1CCCN1C/C=C\C(=O)Nc1ccc2ncnc(Nc3cccc(Br)c3)c2c1`, the half-inhibitory concentration (IC50) with A-431 [4] worked out at 353 nM; in assay [2], 194 nM; in the assay on SK-BR-3, 13 nM; with SW-620, 2860 nM; in assay [3] it was 2920 nM.
For the molecule `COCC1CCCN1CC#CC(=O)Nc1ccc2ncnc(Nc3cccc(Br)c3)c2c1` (centres undefined), the IC50 worked out at 81 nM in the assay with A-431 [4]; 65 nM in assay [2]; 2 nM in the assay with SK-BR-3; 324 nM in the assay on SW-620; 117 nM in assay [3].
As for `C=CC(=O)Nc1ccc2ncnc(Nc3cccc(Br)c3)c2c1`, the concentration for half-maximal inhibition (IC50) in the assay with A-431 [1] was found to be 95 nM; with SK-BR-3, 15 nM; in the assay with SW-620, 4130 nM; in assay [3] it was 114 nM.
For the molecule `COCCN(C)C/C=C/C(=O)Nc1ccc2ncnc(Nc3cccc(Br)c3)c2c1`, the IC50 in the assay on A-431 [4] was determined as 564 nM; in assay [2] it was 62 nM; in the assay with SK-BR-3 it was 3 nM; in the assay with SW-620, 5890 nM; in assay [3], 634 nM.
With `O=C(C#CCN1CCCCC1)Nc1ccc2ncnc(Nc3cccc(Br)c3)c2c1`, the IC50 with A-431 [4] is 32 nM; in assay [2], 57 nM; in the assay on SK-BR-3, 2 nM; with SW-620, 302 nM; in assay [3], 73 nM.
As for `O=C(/C=C/CN1CCC(N2CCCCC2)CC1)Nc1ccc2ncnc(Nc3cccc(Br)c3)c2c1`, the IC50 in the assay on A-431 [4] came to 756 nM; in assay [2] it was 68 nM; in the assay with SK-BR-3, 10 nM; in the assay on SW-620, 4150 nM; in assay [3] it was 1590 nM.
As for `CN1CCC=C(C(=O)Nc2ccc3ncnc(Nc4cccc(Br)c4)c3c2)C1`, the IC50 in the assay on A-431 [4] is 2340 nM; in assay [2] it was 115 nM; in the assay with SK-BR-3, 478 nM; with SW-620, 10500 nM; in assay [3], 5040 nM.
Take `CC(C)N(C)CC#CC(=O)Nc1ccc2ncnc(Nc3cccc(Br)c3)c2c1`: the IC50 in the assay with A-431 [4] amounted to 77 nM; in assay [2] it was 85 nM; with SK-BR-3, 4 nM; in the assay with SW-620, 232 nM; in assay [3], 113 nM.
For `COC[C@H]1CCCN1C/C=C/C(=O)Nc1ccc2ncnc(Nc3cccc(Br)c3)c2c1` the same measures were 616 nM, 85 nM, 1 nM, 10100 nM and 733 nM.
For the molecule `CCN1CCN(CC#CC(=O)Nc2ccc3ncnc(Nc4cccc(Br)c4)c3c2)CC1`, the IC50 in the assay with A-431 [4] was found to be 598 nM; in assay [2], 65 nM; with SK-BR-3, 62 nM; in the assay on SW-620, 4600 nM; in assay [3], 183 nM.
`COC/C=C/C(=O)Nc1ccc2ncnc(Nc3cccc(Br)c3)c2c1`: the 50% inhibitory concentration (IC50) stood at 8500 nM with A-431 [4]; 1130 nM in assay [2]; 370 nM in the assay with SK-BR-3; 12100 nM in the assay with SW-620; 8830 nM in assay [3].
Take `O=C(/C=C/CN1CCSCC1)Nc1ccc2ncnc(Nc3cccc(Br)c3)c2c1`: the IC50 in the assay on A-431 [4] was 589 nM; in assay [2], 203 nM; in the assay with SK-BR-3, 12 nM; in the assay with SW-620, 8470 nM; in assay [3], 2810 nM.
As for `CCCN(C/C=C/C(=O)Nc1ccc2ncnc(Nc3cccc(Br)c3)c2c1)CCC`, the half-maximal inhibitory concentration (IC50) in the assay with A-431 [4] was 145 nM; in assay [2] it was 90 nM; with SK-BR-3 it was 2 nM; in the assay with SW-620, 2280 nM; in assay [3], 1430 nM.
For `O=C(/C=C/CN1CCCCC1)Nc1ccc2ncnc(Nc3cccc(Br)c3)c2c1`, the IC50 with A-431 [4] was determined as 182 nM; in assay [2] it was 106 nM; with SK-BR-3, 4 nM; in the assay on SW-620 it was 2680 nM; in assay [3], 1560 nM.
Take `O=C(/C=C/N1CCOCC1)Nc1ccc2ncnc(Nc3cccc(Br)c3)c2c1`: the IC50 in the assay on A-431 [1] came to 1080 nM; in assay [2] it was 215 nM; with SK-BR-3, 1020 nM; in the assay on SW-620 it was 2020 nM; in assay [3] it was 4180 nM.
On to `COCCOCC#CC(=O)Nc1ccc2ncnc(Nc3cccc(Br)c3)c2c1`, for which the concentration for half-maximal inhibition (IC50) with A-431 [4] was determined as 77 nM; in assay [2] it was 65 nM; with SK-BR-3, 9 nM; in the assay with SW-620, 945 nM; in assay [3], 116 nM.
Take `C=CCN(C)CC#CC(=O)Nc1ccc2ncnc(Nc3cccc(Br)c3)c2c1`: the IC50 in the assay on A-431 [1] was 33 nM; in assay [2], 71 nM; in the assay on SK-BR-3, 1 nM; in the assay on SW-620 it was 289 nM; in assay [3], 85 nM.
For the molecule `C=C(CN1CCOCC1)C(=O)Nc1ccc2ncnc(Nc3cccc(Br)c3)c2c1`, the IC50 with A-431 [1] came out at 128 nM; in assay [2] it was 107 nM; in the assay on SK-BR-3, 3 nM; in the assay on SW-620 it was 470 nM; in assay [3] it was 458 nM.

These data come from ChEMBL document CHEMBL1134561, “6-Substituted-4-(3-bromophenylamino)quinazolines as putative irreversible inhibitors of the epidermal growth factor receptor (EGFR) and human epidermal growth factor receptor (HER-2) tyrosine kinases with enhanced antitumor activity” (J Med Chem, 2001).
